Measured values from ChEMBL document CHEMBL3588747, “Virtual High-Throughput Screening To Identify Novel Activin Antagonists” (J Med Chem, 2015).
Calls of active or inactive are those of the source. No cut-off for these calls is given here.

Columns and labels:
[1] = target: T1, Inhibin beta A chain (Mus musculus, UniProt Q04998); assay: Antagonist activity at activin A in mouse LbetaT2 cells transfected with -338 promoter region of FSHbeta gene conjugated to luciferase reporter assessed as inhibition of FSHbeta promoter activation by luciferase assay; format: cell-based
T1 sequence (Q04998 whole entry): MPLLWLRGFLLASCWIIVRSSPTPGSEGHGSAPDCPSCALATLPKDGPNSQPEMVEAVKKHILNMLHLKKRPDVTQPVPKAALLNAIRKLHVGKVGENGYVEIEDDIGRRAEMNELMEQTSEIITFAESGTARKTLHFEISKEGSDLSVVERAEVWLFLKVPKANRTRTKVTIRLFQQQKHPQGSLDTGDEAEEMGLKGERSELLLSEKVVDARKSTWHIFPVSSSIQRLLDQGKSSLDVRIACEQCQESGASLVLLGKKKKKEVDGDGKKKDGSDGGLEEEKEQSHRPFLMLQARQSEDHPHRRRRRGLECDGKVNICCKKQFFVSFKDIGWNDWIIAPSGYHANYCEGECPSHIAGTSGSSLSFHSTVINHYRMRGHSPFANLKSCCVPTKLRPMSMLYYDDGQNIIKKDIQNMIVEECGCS
How it was run: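 −338FSHβ-Luc stably transfected LβT2 cells, 5 × 10^4 cells/well, plated 24 h, then given activin A (0.2 nM) with compound at 0.4–100 µM (in DMSO) or Fst288 0.05–4 nM as control, 6 h at 37 °C in serum-free, phenol red-free DMEM-F12. Cells lysed, luciferase activity read; IC50 from sigmoidal variable-slope fit; means ± SD.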

[2] = Cytotoxicity against mouse LbetaT2 cells assessed as reduction in cell viability at 100 uM after 24 hrs by MTT assay; format: functional
How it was run: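 LβT2 gonadotrope cells seeded 5 × 10^4/well, grown 24 h in DMEM-F12 with 5% FBS and […] D-glucose, then exposed to compound at 10 or 100 µM in growth medium for 24 h. MTT added for a further 2–3 h; absorbance at 490 nm as viability.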

[3] = Solubility of the compound in cell growth medium up to 200 uM after 24 hrs by upright light microscopy; format: physicochemical
How it was run: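 Compound from 50 mM DMSO stock diluted to 200 µM final in DMEM-F12 with 5% FBS, 1% penicillin/streptomycin, […] D-glucose, held 24 h; precipitate checked visually under upright light microscope.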

[4] = test system: HepG2; assay: […] in human HepG2 cells assessed as cell viability after 96 hrs by MTT assay; format: functional, cell-based; settings: HepG2, 96 h
How it was run: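 HepG2 cells (5 × 10^4/well) treated with 1 nM activin A alone (DMSO solvent control) or with compound 1.6–200 µM or Fst288 0.5–8 nM, 96 h at 37 °C in DMEM with 0.2% FBS, pyruvate, glutamine. MTT added 0.5–1 h for viability as reversal of activin-induced apoptosis; IC50 from sigmoidal variable-slope fit; means ± SD.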

[5] = test system: Mus musculus; assay: Inhibition of activin - stimulated serum FSH level in ovariectomized CD1 mouse at 15 mg/kg, sc by ELISA (reference value: 100%); format: functional, organism-based
How it was run: (§1)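 Ovariectomized 12-week-old CD1 mice dosed subcutaneously twice daily for 2 days (4 doses); vehicle TBS or DMSO; Fst288 200 µg/kg for 3 doses as reference. Serum then collected, stored −20 °C, FSH measured by ELISA (sensitivity 0.35 mIU/mL, read 450 nm); vehicle mean set to 100%. 5–7 mice per group, 10 controls; one-way ANOVA with Tukey.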

[6] = test system: Mus musculus; assay: Toxicity in ovariectomized CD1 mouse assessed as liver and kidney histopathology at 60 mg/kg, sc twice daily for 2 days; format: organism-based; settings: in vivo, 48 h
How it was run: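 Ovariectomized CD1 mice given vehicle or 60 mg/kg subcutaneously, 4 doses over 2 days; kidney and liver fixed in Modified Davidson's fixative 5 days at 4 °C, paraffin-embedded, H&E stained for histopathology.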

[7] = target: T2, Inhibin beta A chain (Homo sapiens) (UniProt P08476); assay: Inhibition of interaction of activin A (unknown origin)/ActRIIA-ECD complex with ALK4-ECD-Fc after 120 secs by competitive binding/ Blitz binding assay
T2 sequence (whole entry): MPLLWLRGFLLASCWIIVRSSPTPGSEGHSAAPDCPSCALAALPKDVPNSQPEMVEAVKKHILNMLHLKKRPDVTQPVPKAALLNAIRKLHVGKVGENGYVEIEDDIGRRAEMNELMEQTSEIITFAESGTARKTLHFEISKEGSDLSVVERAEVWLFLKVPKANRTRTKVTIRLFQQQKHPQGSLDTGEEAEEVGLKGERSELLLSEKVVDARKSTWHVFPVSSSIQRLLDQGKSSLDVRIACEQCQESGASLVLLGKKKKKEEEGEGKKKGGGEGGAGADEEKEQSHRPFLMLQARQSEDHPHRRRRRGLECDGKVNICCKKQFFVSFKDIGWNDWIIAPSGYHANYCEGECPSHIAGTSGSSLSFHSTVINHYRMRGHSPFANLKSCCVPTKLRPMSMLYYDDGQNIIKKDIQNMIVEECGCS
How it was run: (§2)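 ALK4-ECD-Fc (50 ng/mL) captured on a protein A biosensor for 120 s, then dipped into activin A/ActRIIA-ECD premixed 1:2 molar, 1.6 µM final in PBS, with solvent or compound at 0.4, 1.6, 6.25 or 25 µM; 120 s association, 120 s dissociation in PBS; wavelength shift monitored by Blitz.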

[8] = test system: Mus musculus; assay: Inhibition of activin - stimulated serum FSH level in ovariectomized CD1 mouse at 60 mg/kg, sc by ELISA (reference value: 100%); format: functional; how it was run: as §1
[9] = target: T3, Growth/differentiation factor 8 (Mus musculus, UniProt O08689); assay: Antagonist activity at myostatin in mouse LbetaT2 cells transfected with -338 promoter region of FSHbeta gene conjugated to luciferase reporter assessed as inhibition of FSHbeta promoter activation by luciferase assay; format: cell-based
T3 sequence (O08689 whole entry): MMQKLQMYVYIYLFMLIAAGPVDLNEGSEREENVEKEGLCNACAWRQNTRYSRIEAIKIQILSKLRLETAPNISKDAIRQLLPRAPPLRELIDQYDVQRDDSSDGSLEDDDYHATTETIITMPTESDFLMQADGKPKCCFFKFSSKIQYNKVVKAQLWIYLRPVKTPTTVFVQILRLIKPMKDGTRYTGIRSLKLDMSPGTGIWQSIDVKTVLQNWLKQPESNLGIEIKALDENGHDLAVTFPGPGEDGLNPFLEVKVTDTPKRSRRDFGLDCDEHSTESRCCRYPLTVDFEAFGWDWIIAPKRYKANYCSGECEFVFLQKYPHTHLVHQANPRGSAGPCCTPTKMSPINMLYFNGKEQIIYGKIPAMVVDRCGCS
How it was run: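 Stable −338FSHβ-Luc LβT2 cells were plated at 5 × 10^4/well. They were stimulated with myostatin (0.2 nM) plus DMSO solvent control, or with compound at 0.8–100 µM, for 6 h at 37 °C in serum-free, phenol red-free DMEM-F12. Cells were lysed for luciferase readout. Runs were in triplicate across three experiments, and IC50 came from a sigmoidal variable-slope fit, reported as mean ± SD.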

[10] = test system: Mus musculus; assay: Toxicity in ovariectomized CD1 mouse assessed as change in behavior at 60 mg/kg, sc twice daily for 2 days; format: organism-based; settings: in vivo, 48 h
How it was run: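 Ovariectomized 12-week-old CD1 mice given subcutaneous compound twice daily for 2 days (4 doses); behaviour observed after injection.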

[11] = test system: Mus musculus; assay: Inhibition of activin - stimulated serum FSH level in ovariectomized CD1 mouse at 30 mg/kg, sc by ELISA (reference value: 100%); format: functional; how it was run: as §1
[12] = target: T2, Inhibin beta A chain (Homo sapiens); assay: Inhibition of interaction of activin A (unknown origin) with ActRIIA-ECD complex at 25 uM after 120 secs by competitive binding/ Blitz binding assay
How it was run: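 Protein A biosensor (Blitz, dip-and-read) loaded with ActRIIA-ECD-Fc; activin A at 1.6 µM final, with solvent or compound at 25 µM, 120 s association and 120 s dissociation in PBS; real-time wavelength shift recorded.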

[13] = target: Growth/differentiation factor 8 (Homo sapiens) (UniProt O14793); assay: Inhibition of interaction of myostatin (unknown origin)/ActRIIA-ECD complex with ALK4-ECD-Fc at 25 uM after 120 secs by competitive binding/ Blitz binding assay
How it was run: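 Blitz biolayer assay: ALK4-ECD-Fc (50 ng/mL) captured on protein A biosensor 120 s, exposed to myostatin/ActRIIA-ECD premixed 1:2 molar at 1.6 µM final in PBS with solvent or compound at 25 µM; 120 s association, 120 s dissociation; real-time wavelength shift.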

[14] = target: T2, Inhibin beta A chain (Homo sapiens); assay: Inhibition of interaction of activin A (unknown origin)/ActRIIA-ECD complex with ALK4-ECD-Fc at 25 uM after 120 secs by competitive binding/ Blitz binding assay; how it was run: as §2
[15] = target: T4, Inhibin beta A chain (Mus musculus) (UniProt Q04998); assay: Inhibition of activin A stimulated 4 day old CD1 mouse ovarian cell proliferation at 200 uM for 4 days by BrdU assay
T4 sequence (whole entry): T1 sequence (Q04998 whole entry)
How it was run: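 Ovaries from 4-day-old CD1 mice cultured on membrane inserts in DMEM/F12 with 0.03% BSA with 1 nM activin A plus compound at 200 µM (DMSO control; Fst288 4 nM or inhibin A 8 nM references) for 4 days, then 10 µM BrdU for 24 h. Genomic DNA (150 ng) denatured, dot-blotted, probed with anti-BrdU, ECL, densitometry; three independent experiments; ANOVA/Tukey.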

SMILES | IC50 [1] | inhibition at 100 µM [2] | solubility [3] | IC50 [4] | further results
O=C(N[C@H](Cc1ccc2c(c1)OCO2)C(=O)N[C@@H](Cc1c[nH]c2ccccc12)C(=O)O)c1ccccc1 | > 100 µM | < 20% | soluble | – | –
O=C(NCc1ccccc1)c1nn(CCO)c2c1CN(C1CCCC1)CC2 | > 100 µM | < 20% | soluble | – | –
CCCn1ncc(CN2CCN(CCCc3ccccc3)[C@@H](CCO)C2)c1C | > 100 µM | < 20% | soluble | – | –
Cn1cc(CN2C[C@H](OCc3cccnc3)CN(Cc3ccc(C#CC(C)(C)O)cc3)CC2=O)cn1 | 4.25 µM | < 20% | soluble | 43.9 µM | –
CCn1c(-c2cccnc2)nc2cc(NC(=O)COC)cc(C(=O)NCc3ccccc3)c21 | 3.67 µM | < 20% | soluble | 12.1 µM | Activity [5]: inactive; Activity [6]: Non-toxic; inhibition [7]: Dose-dependent effect; inhibition in vivo at 60 mg/kg [8]: 70%; IC50 [9]: 47.9 µM; Activity [10]: Non-toxic; inhibition in vivo at 30 mg/kg [11]: 70%; Activity [12]: inactive; Activity [13]: inactive; Activity [14]: Active; inhibition [15]: Active
O=C1CC[C@](CCC(=O)N2CCC([C@@H](O)c3cccnc3)CC2)(Cc2cccc3ccccc23)N1 | 23.6 µM | < 20% | soluble | > 200 µM | –
O=C(NCc1cccc(F)c1)[C@@H]1CCC(=O)N(CCCN2CCCC2=O)C1 | > 100 µM | < 20% | soluble | – | –
CC(C)(O)C#Cc1ccc(CN2CCC[C@@H](CCC(=O)N3CCOCC3)C2)s1 | 4.42 µM | < 20% | soluble | 23.2 µM | inhibition [15]: Active
COc1ccc(OC[C@@H](O)CN2CCC(O)CC2)c(CNCCc2cccnc2)c1 | 4.18 µM | < 20% | soluble | 47.3 µM | –
COc1cccc(CO[C@H]2CN(CCc3ccccc3)C(=O)CN(C(=O)[C@@H]3CNC(=O)C3)C2)c1 | > 100 µM | < 20% | soluble | – | –
Cc1n[nH]c(O)c1C(c1ccc(-c2ccccc2C(=O)O)o1)c1c(C)n[nH]c1O | > 100 µM | < 20% | soluble | – | –
